The nature of assay [1]: Inhibition of sheep brain tubulin assembly by UV-spectrophotometry. Also on record: species or system Ovis aries. Put shortly:
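Microtubule assembly run at 3 mg/mL tubulin; IC50 defined as the concentration inhibiting the rate of assembly by 50%.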

A short description of assay [2]: Antiproliferative activity against human U87 cells after 72 hrs. Type of assay: functional, cell-based, U-87MG ATCC. The following applies: U-87 MG. In a few lines: (§1)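 Cells exposed to compound for 72 h; IC50 taken as the concentration giving 50% inhibition of cell proliferation.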
A further assay concerns K562. Briefly: Antiproliferative activity against human K562 cells after 72 hrs. Type of assay: functional, cell-based. The following applies: K562, 72 h. In a few lines:
as §1

A further assay has as its system MCF7. Briefly: Antiproliferative activity against human MCF7 cells after 72 hrs. Type of assay: functional, cell-based. The following applies: MCF7, 72 h. Put shortly: as §1
The test system of the next assay is HCT-116. Briefly: Antiproliferative activity against human HCT116 cells after 72 hrs. Type of assay: functional, cell-based. The following applies: HCT-116, 72 h. In a few lines:
as §1

For the compound `CC[C@H](C)[C@H](NC(=O)[C@@H]1CCCN1C(=O)[C@H]1NC(=O)[C@H](C(C)C)NC(=O)[C@@H](NC)[C@@H](O)c2cc(Cl)c(O)c(c2)O[C@]1(C)CC)C(=O)NC(CC(=O)O)C(=O)O` (mixture of isomers), inhibition in assay [1] was half-maximal at 0.4 µM (IC50).

As to `CC[C@]1(O)C[C@@H]2CN(CCc3c([nH]c4ccccc34)[C@@](C(=O)OC)(c3cc4c(cc3OC)N(C)[C@H]3[C@@](O)(C(=O)OC)[C@H](OC(C)=O)[C@]5(CC)C=CCN6CC[C@]43[C@@H]65)C2)C1` [VINBLASTINE], the half-maximal inhibitory concentration (IC50) worked out at 2.1 µM in assay [1], 0.001 µM in assay [2], 0.0027 µM with K562 and 0.0007 µM with MCF7.

As to `C=C(C)[C@@H]1NC(=O)[C@@H](NC)[C@@H](O)c2cc(Cl)c(O)c(c2)O[C@](C)(CC)[C@@H](C(=O)N2CC=C[C@H]2C(=O)N/C(C(=O)N/C(=C/C(=O)O)C(=O)O)=C(\C)CC)NC1=O` [PHOMOPSIN A], in assay [1], the IC50 worked out at 0.56 µM.

Take `CCC1=C[C@@H]2CN(C1)C[C@H](CN1CCC[C@H]1C(=O)N[C@H](C(=O)OC)[C@@H](C)CC)Cc1c([nH]c3ccccc13)[C@@](C(=O)OC)(c1cc3c(cc1OC)N(C)[C@H]1[C@@](O)(C(=O)OC)[C@H](OC(C)=O)[C@]4(CC)C=CCN5CC[C@]31[C@@H]54)C2`: the IC50 in assay [1] stood at 2.7 µM; in the assay on HCT-116, 1 µM; in assay [2], 0.4 µM; in the assay on K562, 0.25 µM; in the assay with MCF7 it was 0.8 µM.

For `CCC1=C[C@@H]2CN(C1)Cc1c([nH]c3ccccc13)[C@@](C(=O)OC)(c1cc3c(cc1OC)N(C)[C@H]1[C@@](O)(C(=O)OC)[C@H](OC(C)=O)[C@]4(CC)C=CCN5CC[C@]31[C@@H]54)C2` [VINORELBINE], the IC50 was 0.6 µM in assay [1], 0.002 µM in assay [2], 0.0035 µM in the assay with K562 and 0.004 µM with MCF7.

As for `CCC1=C[C@@H]2CN(C1)C[C@H](CN1CCC[C@H]1C(=O)OC)Cc1c([nH]c3ccccc13)[C@@](C(=O)OC)(c1cc3c(cc1OC)N(C)[C@H]1[C@@](O)(C(=O)OC)[C@H](OC(C)=O)[C@]4(CC)C=CCN5CC[C@]31[C@@H]54)C2`, the IC50 in assay [1] amounted to 1 µM; with HCT-116, 0.7 µM; in assay [2], 0.025 µM; in the assay on K562 it was 0.12 µM; in the assay with MCF7 it was 0.23 µM.

The IC50 is the midpoint of a concentration-inhibition curve.

These data come from ChEMBL document CHEMBL3286386, “One-pot synthesis of vinca alkaloids-phomopsin hybrids” (J Med Chem, 2014).
